Experimental data taken from ChEMBL document CHEMBL2034924, “Optimization of a Potent, Orally Active S1P1 Agonist Containing a Quinolinone Core” (ACS Med Chem Lett, 2012).
Values after ≈ are worked out from the molar mass of the structure shown.

How the values were obtained:
[1] = target: T1, Sphingosine 1-phosphate receptor 1 (Homo sapiens, UniProt P21453); assay: Agonist activity at human S1P1 receptor expressed in human U2OS cells co-expressing eGFP assessed as receptor internalization after 1 hr relative to 1-(4-(6-benzylbenzofuran-2-yl)-3-fluorobenzyl)azetidine-3-carboxylic acid; format: functional, cell-based
[2] = target: T1, Sphingosine 1-phosphate receptor 1; assay: Agonist activity at human S1P1 receptor expressed in human U2OS cells co-expressing eGFP assessed as receptor internalization after 1 hr; format: functional, cell-based
Procedure, shortened: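 U2OS cells expressing an hS1P1-GFP fusion protein; the read-out was receptor internalization. EC50 is the molar concentration giving a half-maximal response.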

[3] = target: T2, Sphingosine 1-phosphate receptor 3 (Homo sapiens, UniProt Q99500); assay: Agonist activity at human S1P3 receptor expressed in CHO cells coexpressing Gq/i5 G-protein assessed as Ca2+ mobilization after 60 to 90 mins by FLIPR assay; format: functional, cell-based
Procedure, shortened: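 Ca2+ mobilization in CHO-K1 cells transfected with hS1P3/Gq/i5. EC50 is the molar concentration giving a half-maximal response.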

[4] = target: T2, Sphingosine 1-phosphate receptor 3; assay: Agonist activity at human S1P3 receptor expressed in CHO cells coexpressing Gq/i5 G-protein assessed as Ca2+ mobilization after 60 to 90 mins by FLIPR assay relative to 0.2 uM S1P
[5] = target: T2, Sphingosine 1-phosphate receptor 3; assay: Agonist activity at human S1P3 receptor expressed in CHO cells coexpressing Gq/i5 G-protein assessed as Ca2+ mobilization at 25 uM after 60 to 90 mins by FLIPR assay; format: functional, cell-based
[6] = Solubility of the compound in simulated intestinal fluid at pH 6.8 after 2 to 3 days by HPLC analysis; format: physicochemical
[7] = Apparent permeability of the compound across pig LLC-PK1 cells; format: ADME, cell-based, Sus scrofa
Procedure, shortened: (§1)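 Parental porcine proximal tubule LLC-PK1 cell line. Apparent permeability was measured, and the efflux ratio was derived from it.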

[8] = Efflux ratio of permeability in pig LLC-PK1 cells; format: ADME, cell-based, Sus scrofa; procedure, shortened: as §1
[9] = Plasma protein binding in rat; format: ADME, cell-free; settings: read-out: PPB (converted)
[10] = Intrinsic clearance in rat liver microsomes at 1 uM after 30 mins; format: ADME, Microsome; settings: read-out: CLH
[11] = system: Rattus norvegicus; assay: Lymphopenic activity in Lewis rat assessed as reduction in peripheral blood lymphocyte counts at 1 mg/kg, po measured 24 hrs post dosing relative to control; format: functional; parameters: scale not given: the % may be the effect or the level left
Procedure, shortened: (§2)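 Female Lewis rats (N = 5/group) received a single oral dose of 1 mg/kg in 20% captisol, 1% HPMC, 1% pluronic F68, pH 2.1 with MSA. Peripheral lymphocyte count is given as percent-of-control reduction versus vehicle at 24 h. Total plasma drug concentration was measured at 24 h. Statistics used ANOVA/Dunnett versus vehicle.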

[12] = system: Plasma; assay: Plasma concentration in Lewis rat at 1 mg/kg, po measured 24 hrs post dosing; format: ADME, organism-based; parameters: dose 1 mg/kg, route oral; settings: in vivo, 24 h, BLD = below limit of detection; procedure, shortened: as §2
[13] = AUC (0 to 24 hrs) in rat at 3 mg/kg, po; format: ADME, organism-based; parameters: time < 24 hr, dose 3 mg/kg, route oral; settings: plasma
[14] = system: Rattus norvegicus; assay: AUC (0 to 24 hrs) in rat at 100 mg/kg, po; format: ADME, organism-based, Plasma; parameters: time < 24 hr, dose 100 mg/kg, route oral; settings: in vivo

T2 sequence (Q99500 whole entry): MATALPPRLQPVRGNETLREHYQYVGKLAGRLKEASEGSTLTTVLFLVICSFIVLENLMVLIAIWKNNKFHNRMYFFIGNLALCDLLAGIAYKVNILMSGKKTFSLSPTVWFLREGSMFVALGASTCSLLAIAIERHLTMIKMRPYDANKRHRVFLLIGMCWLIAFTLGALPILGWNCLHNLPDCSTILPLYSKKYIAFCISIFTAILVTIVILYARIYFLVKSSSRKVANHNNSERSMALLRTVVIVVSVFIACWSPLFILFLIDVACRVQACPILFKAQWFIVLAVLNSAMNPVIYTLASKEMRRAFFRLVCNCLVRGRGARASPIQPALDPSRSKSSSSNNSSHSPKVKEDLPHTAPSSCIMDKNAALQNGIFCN
T1 sequence (P21453 whole entry): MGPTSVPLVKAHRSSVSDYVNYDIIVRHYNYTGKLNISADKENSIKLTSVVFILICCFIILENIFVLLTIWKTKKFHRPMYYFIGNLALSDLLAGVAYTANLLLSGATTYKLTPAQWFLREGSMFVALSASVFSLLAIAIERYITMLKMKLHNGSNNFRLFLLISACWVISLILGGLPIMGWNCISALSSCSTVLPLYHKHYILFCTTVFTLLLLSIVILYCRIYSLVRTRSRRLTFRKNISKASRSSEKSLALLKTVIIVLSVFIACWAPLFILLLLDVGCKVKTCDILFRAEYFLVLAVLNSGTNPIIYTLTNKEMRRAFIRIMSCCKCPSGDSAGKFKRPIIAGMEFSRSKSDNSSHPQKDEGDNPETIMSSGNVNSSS

Row | SMILES | Efficacy [1] | EC50 [2] | EC50 [3] | Efficacy [4] | Activity [5] | other results
1 | Cn1cc(C(=O)Nc2ccc(-c3ccccc3)c(C(F)(F)F)c2)c(=O)c2ccccc21 | 105% |  |  |  |  | 
2 | Cn1cc(C(=O)Nc2ccc(-c3ccccc3)c(C(F)(F)F)c2)c(=O)c2ccc(CC(=O)O)cc21 | 138% | 180 nM | 1600 nM | 28% |  | 
3 | Cn1cc(C(=O)Nc2ccc(-c3ccccc3)c(C(F)(F)F)c2)c(=O)c2ccc(CN3CC(C(=O)O)C3)cc21 | 108% | 25 nM | > 25000 nM |  | < 10% | 
4 | Cn1cc(C(=O)Nc2ccc(-c3ccccc3)c(C(F)(F)F)c2)c(=O)c2cccc(C(=O)O)c21 | 103% | 2000 nM | 1100 nM | 11% |  | 
5 | Cn1cc(C(=O)Nc2ccc(-c3ccccc3)c(C(F)(F)F)c2)c(=O)c2ccc(NCCC(=O)O)cc21 | 81% | 150 nM | > 25000 nM |  | < 10% | 
6 | Cn1cc(C(=O)Nc2ccc(-c3ccccc3)c(C(F)(F)F)c2)c(=O)c2cccc(CN)c21 | 118% | 81 nM | 5600 nM | 48% |  | 
7 | Cn1cc(C(=O)Nc2ccc(-c3ccccc3)c(C(F)(F)F)c2)c(=O)c2cnc(CCC(=O)O)cc21 | 88% | 38 nM | 1300 nM | 49% |  | 
8 | Cn1cc(C(=O)Nc2ccc(-c3ccccc3)c(C(F)(F)F)c2)c(=O)c2ccc(C(=O)O)cc21 | 98% | 21 nM | > 25000 nM |  | < 10% | solubility [6]: 48 µg/mL (≈ 103 µM); Papp [7]: 3 ×10⁻⁶ cm/s; efflux ratio [8]: 6.7; fraction unbound [9]: 0.02; microsomal CLint at 1 µM [10]: < 14 µL/min/mg; Activity [11]: 4%; Cp [12]: BLD
9 | COc1ccncc1C(=O)NC(=O)Nc1ccc(-c2ccccc2)c(C(F)(F)F)c1 |  |  |  |  |  | AUC(0-t) at 24 h [13]: 12 µM·h; AUC [14]: 73 µM·h
